Experimental data: ChEMBL document CHEMBL2331505, “Synthesis of quinoline derivatives: discovery of a potent and selective phosphodiesterase 5 inhibitor for the treatment of Alzheimer's disease” (Eur J Med Chem, 2013)

Key:
[1] = target: Phosphodiesterase 3 (Homo sapiens, UniProt Q14432+Q13370); test: Inhibition of PDE3 (unknown origin) using FAM-cGMP and FAM-cAMP as substrate after 60 mins by fluorescence assay; type: protein assay
[2] = target: Phosphodiesterase 7 (Homo sapiens, UniProt Q13946+Q9NP56); test: Inhibition of PDE7 (unknown origin) using FAM-cAMP as substrate after 60 mins by fluorescence assay; type: protein assay
[3] = tested on: Mus musculus; test: Inhibition of PDE5 in C57Bl6 mouse assessed as increase in electric shock-induced hippocampal cGMP level measured per mg of protein at 3 mg/kg, ip administered 30 mins prior to electric shock induction measured after 10 secs (reference value: 0.318 0.0145 pmol); type: functional, Hippocampus; conditions: route intraperitoneal
In short: (§1)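 Male and female C57Bl6 mice, 2–3 months old, 20–25 g, received 3 mg/kg i.p. in 2% DMSO/2% Tween or vehicle alone. Foot shock was given 30 min later. Mice were killed 10 s, 1 min or 3 min after shock and the hippocampus was snap-frozen. cGMP was measured by enzyme immunoassay in duplicate and normalised to BCA protein; n=3 per group.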

[4] = organism: Homo sapiens; test: Selectivity ratio of IC50 for PDE2 (unknown origin) to IC50 for PDE5 (unknown origin)
[5] = target: Phosphodiesterase 1 (Homo sapiens, UniProt P54750+Q01064+Q14123); test: Inhibition of PDE1 (unknown origin) using FAM-cGMP and FAM-cAMP as substrate after 60 mins by fluorescence assay; type: protein assay
[6] = target: Phosphodiesterase 4 (Homo sapiens, UniProt P27815+Q08499+Q07343+Q08493); test: Inhibition of PDE4 (unknown origin) using FAM-cAMP as substrate after 60 mins by fluorescence assay; type: protein assay
[7] = tested on: Mus musculus; test: Inhibition of PDE5 in C57Bl6 mouse assessed as increase in electric shock-induced hippocampal cGMP level measured per mg of protein at 3 mg/kg, ip administered 30 mins prior to electric shock induction measured after 3 mins (reference value: 0.46 0.0385 pmol); type: functional, Hippocampus; conditions: route intraperitoneal; in short: as §1
[8] = tested on: Hippocampus; test: Reversal of amyloid beta42-induced post synaptic dysfunction in mouse hippocampal assessed as increase in theta burst-induced long term potentiation at 50 nM incubated 10 mins prior to theta burst induction measured after 60 mins for 5 mins by electrophysiological assay (reference value: 144.65 9.99%); type: functional
[9] = tested on: Mus musculus; test: Reversal of post synaptic dysfunction in APP/PS1 transgenic mouse assessed as increase in theta burst-induced long term potentiation at 3 mg/kg/day, ip administered 3 weeks measured after 9 to 12 weeks […] (reference value: 112.29 9.12%); type: functional; conditions: route intraperitoneal
[10] = tested on: Plasma; test: Mean residence time in mouse plasma at 50 mg/kg, po; type: ADME, organism-based; set-up: dose 50 mg/kg, route oral; conditions: in vivo
[11] = tested on: Brain; test: Tmax in mouse brain at 50 mg/kg, po; type: ADME, organism-based; set-up: dose 50 mg/kg, route oral; conditions: in vivo
In short: (§2)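 Male BALB/c mice dosed once orally at 50 mg/kg in 0.05% aqueous methylcellulose. Blood (retro-orbital, heparin) and brain were taken at 0, 0.25, 0.5, 1, 2 and 4 h, three mice per time point. Plasma and methanol brain homogenate were extracted with methanol plus internal standard and analysed by LC/MS/MS. Quantitation used analyte/internal standard peak-area ratios with weighted (1/x2) linear regression.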

[12] = target: High affinity cGMP-specific 3',5'-cyclic phosphodiesterase 9A (Homo sapiens, UniProt O76083); test: Inhibition of PDE9 (unknown origin) using FAM-cGMP as substrate after 60 mins by fluorescence assay
[13] = organism: Homo sapiens; test: Selectivity ratio of IC50 for PDE9 (unknown origin) to IC50 for PDE5 (unknown origin)
[14] = tested on: Mus musculus; test: Reversal of contextual fear memory deficit in APP/PS1 transgenic mouse assessed as increase in freezing behavior at 3 mg/kg, ip after 3 weeks (reference value: 10%); type: functional; conditions: route intraperitoneal
[15] = Ratio of AUC (0 to t) in mouse brain to AUC (0 to t) in mouse plasma; type: ADME, cell-free
In short: (§3)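 Male BALB/c mice given 50 mg/kg p.o. in 0.05% methylcellulose aqueous solution. Blood (retro-orbital, heparin) and brain taken at 0, 0.25, 0.5, 1.0, 2.0 and 4.0 h, three mice per time point. Plasma and methanol brain homogenate extracted with internal standard and quantified by LC/MS/MS (peak area ratio, weighted linear regression). Ratio is brain over plasma parameter.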

[16] = tested on: Plasma; test: AUC (0 to t) in mouse plasma at 50 mg/kg, po; type: ADME, organism-based; set-up: dose 50 mg/kg, route oral; conditions: in vivo; in short: as §2
[17] = Ratio of AUC (0 to infinity) in mouse brain to AUC (0 to infinity) in mouse plasma; type: ADME, cell-free; in short: as §3
[18] = target: Phosphodiesterase 6; test: Inhibition of PDE6 (unknown origin) using FAM-cGMP as substrate after 60 mins by fluorescence assay; type: protein assay, Homo sapiens
[19] = organism: Homo sapiens; test: Selectivity ratio of IC50 for PDE11 (unknown origin) to IC50 for PDE5 (unknown origin)
[20] = Cmax in mouse brain at 50 mg/kg, po; type: ADME, organism-based; set-up: dose 50 mg/kg, route oral; in short: as §2
[21] = tested on: Plasma; test: Tmax in mouse plasma at 50 mg/kg, po; type: ADME, organism-based; set-up: dose 50 mg/kg, route oral; conditions: in vivo; in short: as §2
[22] = tested on: Plasma; test: Cmax in mouse plasma at 50 mg/kg, po; type: ADME, organism-based; set-up: dose 50 mg/kg, route oral; conditions: in vivo; in short: as §2
[23] = organism: Homo sapiens; test: Selectivity ratio of IC50 for PDE3 (unknown origin) to IC50 for PDE5 (unknown origin)
[24] = tested on: Brain; test: Mean residence time in mouse brain at 50 mg/kg, po; type: ADME, organism-based; set-up: dose 50 mg/kg, route oral; conditions: in vivo; in short: as §2
[25] = Ratio of Cmax in mouse brain to Cmax in mouse plasma; type: ADME, cell-free; in short: as §3
[26] = target: cAMP and cAMP-inhibited cGMP 3',5'-cyclic phosphodiesterase 10A (Homo sapiens, UniProt Q9Y233); test: Inhibition of PDE10 (unknown origin) using FAM-cGMP and FAM-cAMP as substrate after 60 mins by fluorescence assay
[27] = tested on: Brain; test: AUC (0 to t) in mouse brain at 50 mg/kg, po; type: ADME, organism-based; set-up: dose 50 mg/kg, route oral; conditions: in vivo; in short: as §2
[28] = tested on: Brain; test: AUC (0 to infinity) in mouse brain at 50 mg/kg, po; type: ADME, organism-based; set-up: dose 50 mg/kg, route oral, time infinity; conditions: in vivo; in short: as §2
[29] = organism: Homo sapiens; test: Selectivity ratio of IC50 for PDE10 (unknown origin) to IC50 for PDE5 (unknown origin)
[30] = organism: Homo sapiens; test: Selectivity ratio of IC50 for PDE7 (unknown origin) to IC50 for PDE5 (unknown origin)
[31] = target: Phosphodiesterase 8 (Homo sapiens, UniProt O95263+O60658); test: Inhibition of PDE8 (unknown origin) using FAM-cAMP as substrate after 60 mins by fluorescence assay; type: protein assay
[32] = tested on: Plasma; test: AUC (0 to infinity) in mouse plasma at 50 mg/kg, po; type: ADME, organism-based; set-up: time infinity, dose 50 mg/kg, route oral; conditions: in vivo; in short: as §2
[33] = tested on: Mus musculus; test: Reversal of contextual fear memory deficit in APP/PS1 transgenic mouse assessed as increase in freezing behavior at 3 mg/kg/day, ip administered 3 weeks measured after 9 to 12 weeks […] (reference value: 10%); type: functional; conditions: route intraperitoneal
[34] = tested on: Mus musculus; test: Inhibition of PDE5 in C57Bl6 mouse assessed as increase in electric shock-induced hippocampal cGMP level measured per mg of protein at 3 mg/kg, ip administered 30 mins prior to electric shock induction measured after 1 min (reference value: 0.41 0.028 pmol); type: functional, Hippocampus; conditions: route intraperitoneal; in short: as §1
[35] = organism: Homo sapiens; test: Selectivity ratio of IC50 for PDE1 (unknown origin) to IC50 for PDE5 (unknown origin)
[36] = organism: Homo sapiens; test: Selectivity ratio of IC50 for PDE6 (unknown origin) to IC50 for PDE5 (unknown origin)
[37] = target: cGMP-dependent 3',5'-cyclic phosphodiesterase (Homo sapiens, UniProt O00408); test: Inhibition of PDE2 (unknown origin) using FAM-cGMP and FAM-cAMP as substrate after 60 mins by fluorescence assay
[38] = organism: Homo sapiens; test: Selectivity ratio of IC50 for PDE8 (unknown origin) to IC50 for PDE5 (unknown origin)
[39] = target: Dual 3',5'-cyclic-AMP and -GMP phosphodiesterase 11A (Homo sapiens, UniProt Q9HCR9); test: Inhibition of PDE11 (unknown origin) using FAM-cGMP and FAM-cAMP as substrate after 60 mins by fluorescence assay
[40] = tested on: Mus musculus; test: Reversal of contextual fear memory deficit in amyloid beta42-infused mouse assessed as increase in freezing behavior at 3 to 10 mg/kg, po administered immediately post electric shock measured after 24 hrs (reference value: 10%); type: functional; conditions: dose mg/kg 3-10
In short: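 Aβ42 (200 nM, 1 μl over 1 min) or vehicle was infused bilaterally into the dorsal hippocampus through cannulas implanted 6–8 days earlier under Avertin. Infusion was 15 min before foot-shock training. Compound was given at 3 or 10 mg/kg p.o. immediately after training. Freezing was scored for 5 min in the same chamber 24 h later.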

[41] = tested on: Hippocampus; test: Reversal of post synaptic dysfunction in APP/PS1 transgenic mouse hippocampal assessed as increase in theta burst-induced long term potentiation at 50 nM incubated 10 mins prior to theta burst induction measured after 2 hrs for 5 mins by electrophysiological assay (reference value: 145.84 7.78%); type: functional
In short: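 Transverse hippocampal slices (400 μm) from APP/PS1 mice were kept in an interface chamber at 29 °C and perfused with aerated ACSF, pH 7.4. Compound (50 nM) was bath-applied for 10 min before tetanus. CA1 fEPSP slopes were expressed as % of baseline, averaged over the last 5 min of a 2 h recording.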

[42] = organism: Homo sapiens; test: Selectivity ratio of IC50 for PDE4 (unknown origin) to IC50 for PDE5 (unknown origin)
[43] = target: cGMP-specific 3',5'-cyclic phosphodiesterase (Homo sapiens, UniProt O76074); test: Inhibition of PDE5 (unknown origin) using FAM-cGMP as substrate after 60 mins by fluorescence assay

Sequence of High affinity cGMP-specific 3',5'-cyclic phosphodiesterase 9A (O76083 whole entry): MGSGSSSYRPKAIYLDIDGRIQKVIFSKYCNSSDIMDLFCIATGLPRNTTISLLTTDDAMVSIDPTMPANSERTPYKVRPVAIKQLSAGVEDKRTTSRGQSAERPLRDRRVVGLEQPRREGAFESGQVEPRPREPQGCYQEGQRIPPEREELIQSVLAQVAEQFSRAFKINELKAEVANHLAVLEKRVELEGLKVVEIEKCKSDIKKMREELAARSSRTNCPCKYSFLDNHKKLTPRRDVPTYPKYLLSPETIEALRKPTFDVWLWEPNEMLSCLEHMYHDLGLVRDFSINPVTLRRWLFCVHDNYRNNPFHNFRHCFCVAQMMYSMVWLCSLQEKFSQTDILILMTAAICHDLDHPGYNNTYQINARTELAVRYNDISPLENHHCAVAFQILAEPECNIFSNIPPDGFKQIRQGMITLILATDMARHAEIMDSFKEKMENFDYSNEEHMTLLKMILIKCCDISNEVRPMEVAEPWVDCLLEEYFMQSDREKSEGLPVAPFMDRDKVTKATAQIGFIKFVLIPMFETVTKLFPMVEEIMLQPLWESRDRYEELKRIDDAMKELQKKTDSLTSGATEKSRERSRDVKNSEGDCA
Sequence of cGMP-dependent 3',5'-cyclic phosphodiesterase (O00408 whole entry): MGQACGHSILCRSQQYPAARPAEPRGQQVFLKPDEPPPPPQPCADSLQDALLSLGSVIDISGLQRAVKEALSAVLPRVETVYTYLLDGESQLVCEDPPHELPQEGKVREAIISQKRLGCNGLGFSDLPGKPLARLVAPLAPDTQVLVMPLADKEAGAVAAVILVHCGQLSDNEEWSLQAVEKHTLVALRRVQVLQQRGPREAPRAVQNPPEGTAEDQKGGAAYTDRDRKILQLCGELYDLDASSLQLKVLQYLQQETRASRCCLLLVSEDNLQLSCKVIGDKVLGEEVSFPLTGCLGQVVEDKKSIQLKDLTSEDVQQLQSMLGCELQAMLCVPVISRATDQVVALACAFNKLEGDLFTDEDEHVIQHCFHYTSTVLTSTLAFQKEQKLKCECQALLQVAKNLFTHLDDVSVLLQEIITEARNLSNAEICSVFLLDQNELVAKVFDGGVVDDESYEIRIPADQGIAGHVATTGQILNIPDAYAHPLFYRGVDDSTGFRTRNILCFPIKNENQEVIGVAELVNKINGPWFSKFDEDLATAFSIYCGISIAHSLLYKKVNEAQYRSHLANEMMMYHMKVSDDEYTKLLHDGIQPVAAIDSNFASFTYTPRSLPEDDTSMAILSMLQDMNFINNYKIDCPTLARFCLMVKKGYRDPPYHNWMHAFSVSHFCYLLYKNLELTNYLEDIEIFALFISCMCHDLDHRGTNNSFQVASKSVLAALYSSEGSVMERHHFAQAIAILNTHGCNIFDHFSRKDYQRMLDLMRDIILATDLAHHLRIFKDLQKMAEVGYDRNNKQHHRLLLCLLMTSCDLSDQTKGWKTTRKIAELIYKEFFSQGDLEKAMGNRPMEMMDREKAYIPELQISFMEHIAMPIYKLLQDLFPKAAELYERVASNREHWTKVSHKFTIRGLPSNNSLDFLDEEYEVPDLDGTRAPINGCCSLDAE
Sequence of Dual 3',5'-cyclic-AMP and -GMP phosphodiesterase 11A (Q9HCR9 whole entry, the tested form may be a part): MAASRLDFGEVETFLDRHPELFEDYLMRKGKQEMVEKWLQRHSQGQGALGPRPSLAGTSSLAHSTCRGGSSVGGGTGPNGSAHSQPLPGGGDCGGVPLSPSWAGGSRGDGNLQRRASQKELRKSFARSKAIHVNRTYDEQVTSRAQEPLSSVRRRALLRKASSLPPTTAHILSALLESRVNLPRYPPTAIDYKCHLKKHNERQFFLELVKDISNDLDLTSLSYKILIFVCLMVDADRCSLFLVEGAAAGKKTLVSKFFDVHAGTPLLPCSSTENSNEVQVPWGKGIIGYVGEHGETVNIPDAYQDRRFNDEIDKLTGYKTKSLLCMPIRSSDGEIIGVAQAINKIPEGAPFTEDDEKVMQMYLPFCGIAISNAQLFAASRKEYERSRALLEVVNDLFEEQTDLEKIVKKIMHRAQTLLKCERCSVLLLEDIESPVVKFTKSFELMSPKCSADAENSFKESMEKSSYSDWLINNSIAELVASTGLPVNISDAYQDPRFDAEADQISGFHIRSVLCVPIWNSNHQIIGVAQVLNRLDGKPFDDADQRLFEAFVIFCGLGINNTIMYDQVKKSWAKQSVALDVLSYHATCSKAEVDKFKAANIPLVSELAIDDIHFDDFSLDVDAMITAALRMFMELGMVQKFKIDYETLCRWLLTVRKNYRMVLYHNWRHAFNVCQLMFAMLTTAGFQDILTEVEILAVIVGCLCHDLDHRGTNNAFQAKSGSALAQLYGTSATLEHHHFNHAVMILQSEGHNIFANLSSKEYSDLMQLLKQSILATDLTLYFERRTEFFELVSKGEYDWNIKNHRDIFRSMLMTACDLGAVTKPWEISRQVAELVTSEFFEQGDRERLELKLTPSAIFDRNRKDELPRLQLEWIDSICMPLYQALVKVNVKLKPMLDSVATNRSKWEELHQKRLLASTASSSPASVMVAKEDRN
Sequence of cAMP and cAMP-inhibited cGMP 3',5'-cyclic phosphodiesterase 10A (Q9Y233 whole entry): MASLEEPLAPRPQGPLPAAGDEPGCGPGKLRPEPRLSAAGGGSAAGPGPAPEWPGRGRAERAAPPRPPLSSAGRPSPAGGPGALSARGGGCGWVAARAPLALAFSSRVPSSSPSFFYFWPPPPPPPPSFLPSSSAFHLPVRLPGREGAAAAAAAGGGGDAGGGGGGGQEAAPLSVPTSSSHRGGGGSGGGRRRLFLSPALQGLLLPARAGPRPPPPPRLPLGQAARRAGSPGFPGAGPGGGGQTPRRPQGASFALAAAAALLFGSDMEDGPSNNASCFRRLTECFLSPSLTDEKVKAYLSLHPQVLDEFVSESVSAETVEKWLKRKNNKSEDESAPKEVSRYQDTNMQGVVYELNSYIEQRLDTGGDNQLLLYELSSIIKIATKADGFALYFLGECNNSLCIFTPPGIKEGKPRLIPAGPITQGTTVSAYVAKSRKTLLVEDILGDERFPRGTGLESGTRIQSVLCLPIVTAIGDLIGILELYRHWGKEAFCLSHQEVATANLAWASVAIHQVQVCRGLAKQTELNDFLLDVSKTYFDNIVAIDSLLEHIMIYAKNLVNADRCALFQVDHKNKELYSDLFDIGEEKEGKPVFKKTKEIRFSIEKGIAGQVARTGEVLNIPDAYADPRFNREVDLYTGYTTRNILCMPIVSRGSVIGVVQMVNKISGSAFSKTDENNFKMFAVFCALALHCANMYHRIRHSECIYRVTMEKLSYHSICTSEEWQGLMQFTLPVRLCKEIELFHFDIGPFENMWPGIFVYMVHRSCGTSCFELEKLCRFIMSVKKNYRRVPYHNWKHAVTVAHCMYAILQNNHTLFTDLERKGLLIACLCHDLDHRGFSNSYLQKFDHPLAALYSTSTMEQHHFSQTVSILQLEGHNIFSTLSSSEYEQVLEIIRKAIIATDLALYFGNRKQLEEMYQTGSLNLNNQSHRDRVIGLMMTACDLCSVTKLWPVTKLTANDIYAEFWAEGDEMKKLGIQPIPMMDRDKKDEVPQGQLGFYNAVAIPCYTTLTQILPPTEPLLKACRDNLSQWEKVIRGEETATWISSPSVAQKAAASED

COc1ccc(CNc2c(CO)cnc3c(C4CC4)cc(C#N)cc23)cc1Cl
IC50 [1]: > 10 µM | IC50 [2]: > 10 µM | Activity [3]: 0.83 pmol | Ratio IC50 [4]: > 10000 | IC50 [5]: > 10 µM | IC50 [6]: > 10 µM | Activity [7]: 0.89 pmol | Activity [8]: 192.63% | Activity [9]: 180.9% | MRT [10]: 1.61 h | Tmax [11]: 0.5 h | IC50 [12]: > 10 µM | Ratio IC50 [13]: > 10000 | Activity [14]: 30% | Ratio AUC [15]: 0.41 | AUCt [16]: 1014 ng·h/mL | Ratio AUC [17]: 0.37 | IC50 [18]: 0.339 µM | Ratio IC50 [19]: > 10000 | Cmax [20]: 385 ng/g | Tmax [21]: 0.5 h | Cmax [22]: 1022 ng/mL | Ratio IC50 [23]: > 10000 | MRT [24]: 1.66 h | Ratio [25]: 0.38 | IC50 [26]: > 10 µM | AUCt [27]: 418 ng·h/g | AUC [28]: 420 ng·h/g | Ratio IC50 [29]: > 10000 | Ratio IC50 [30]: > 10000 | IC50 [31]: > 10 µM | AUC [32]: 1133 ng·h/mL | Activity [33]: 30% | Activity [34]: 0.69 pmol | Ratio IC50 [35]: > 10000 | Ratio IC50 [36]: 1260 | IC50 [37]: > 10 µM | Ratio IC50 [38]: > 10000 | IC50 [39]: > 10 µM | Activity [40]: 30% | Activity [41]: 180.85% | Ratio IC50 [42]: > 10000

CCNc1cc(C#N)cc2c(NCc3ccc(OC)c(Cl)c3)c(CO)cnc12
IC50 [43]: 0.015 µM

CCCc1nc(C)c2c(=O)nc(-c3cc(S(=O)(=O)N4CCN(CC)CC4)ccc3OCC)[nH]n12
IC50 [31]: > 10 µM

COc1ccc(CNc2c(CO)cnc3c(NCCN(C)C)cc(C#N)cc23)cc1Cl
IC50 [43]: 0.0043 µM
